# TRPC4 act: activators of mouse TRPC4 channel, primary screen, Fluo4 calcium, HEK293 TRPC4beta/mu-opioid cells | Short transient receptor potential channel 4 (Mus musculus), Q9QUQ5 | Fluo4 calcium fluorescence; stronger effect = higher value | B-score at 10 µM | hit rate 0.49% among 310,000;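 active = B-score above 5 SD of library B-scores, and initial fluorescence ratio not above library mean plus 5 SD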;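 also: positive B-score marks a calcium rise read as TRPC4 activation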
#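 Technique: kinetic Fluo4 calcium fluorescence; Test system: TRPC4beta and mu-opioid receptor HEK293 stable cells; Measure: B-scored integrated calcium fluorescence ratio; Benchmarks: low control buffer alone, high control maximal DAMGO; Schedule: 45 min room-temperature Fluo4 loading, 110 s read.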
# TRPC4 inh: inhibitors of mouse TRPC4 channel, primary screen, Fluo4 calcium, HEK293 TRPC4beta/mu-opioid cells; B-score at 10 µM; AID 2247, 2010; Short transient receptor potential channel 4 (Mus musculus), Q9QUQ5; DAMGO-evoked Fluo4 calcium flux; stronger effect = lower value; hit rate 0.39% among 300,000;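 active = B-score over 3 SD under the library average, no early fluorescence shift, positive overall ratio signal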
#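 Test system – stable TRPC4beta/mu-opioid receptor HEK293 cells · Probe or stimulus – DAMGO, a submaximal dose followed by a maximal one · Dosing – one concentration per compound · Signal – Fluo4 calcium fluorescence by kinetic imaging, 5 s 1 Hz baseline · Evaluation – per-well B score of integrated baseline-normalized Fluo4 ratio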
# Kir21 block: inhibitors of mouse Kir2.1 inward-rectifier potassium channel; Inward rectifier potassium channel 2 (Mus musculus), P35561; HEK293-Kir2.1, FluxOR thallium flux fluorescence; stronger effect = lower value; B-score at 10 µM; hit rate 0.85% among 310,000;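 active = fluorescence ratio B-score at or below minus 3 SD of library scores, with starting-brightness B-score within 2 SD, cut at about -4.2 in these data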;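 also: channel flux triggered by added potassium and thallium sulfate stimulus; B-score of peak minus minimum fluorescence over baseline after thallium stimulus; more negative B-score means stronger Kir2.1 block with less thallium influx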
# TRPC6 act: mouse TRPC6 channel activators, primary screen, cell-based, HEK293, membrane potential dye; Short transient receptor potential channel 6 (Mus musculus), Q61143; B-score at 10 µM; hit rate 0.13% among 310,000; AID 2550, 2010; HEK293-TRPC6 membrane potential dye fluorescence; stronger effect = higher value;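 active = B-score of the integrated fluorescence ratio above library mean plus 3 SD, and starting fluorescence ratio within library mean plus 5 SD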;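 also: higher score means more depolarization so channel activation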
# Target sequence (Q61143 whole entry, looked up): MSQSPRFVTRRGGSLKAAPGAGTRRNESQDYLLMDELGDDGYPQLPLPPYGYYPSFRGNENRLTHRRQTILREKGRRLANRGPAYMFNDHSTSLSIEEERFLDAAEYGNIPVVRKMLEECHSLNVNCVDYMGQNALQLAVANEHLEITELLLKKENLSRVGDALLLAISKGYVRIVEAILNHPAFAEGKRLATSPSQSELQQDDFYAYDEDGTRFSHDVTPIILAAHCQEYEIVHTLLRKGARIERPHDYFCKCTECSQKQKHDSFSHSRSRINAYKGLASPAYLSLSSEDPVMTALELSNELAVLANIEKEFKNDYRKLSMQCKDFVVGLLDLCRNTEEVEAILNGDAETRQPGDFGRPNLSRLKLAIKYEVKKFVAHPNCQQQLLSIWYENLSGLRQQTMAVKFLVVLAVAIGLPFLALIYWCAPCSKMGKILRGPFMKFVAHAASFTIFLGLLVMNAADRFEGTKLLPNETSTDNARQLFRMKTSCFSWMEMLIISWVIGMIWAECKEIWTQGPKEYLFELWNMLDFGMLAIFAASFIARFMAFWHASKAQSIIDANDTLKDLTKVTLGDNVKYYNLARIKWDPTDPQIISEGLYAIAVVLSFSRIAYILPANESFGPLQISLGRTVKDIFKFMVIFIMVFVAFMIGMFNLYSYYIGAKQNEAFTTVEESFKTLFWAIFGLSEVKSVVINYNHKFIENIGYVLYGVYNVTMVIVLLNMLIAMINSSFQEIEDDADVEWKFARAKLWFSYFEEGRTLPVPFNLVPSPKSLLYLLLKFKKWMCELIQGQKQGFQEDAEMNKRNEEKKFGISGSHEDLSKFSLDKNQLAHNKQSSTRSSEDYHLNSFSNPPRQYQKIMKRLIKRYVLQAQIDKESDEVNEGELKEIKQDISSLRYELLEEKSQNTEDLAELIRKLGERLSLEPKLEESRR
# TRPC6 inhibitor: mouse TRPC6 channel inhibitors, primary screen, cell-based, HEK293, membrane potential dye. B-score at 10 µM. Short transient receptor potential channel 6 (Mus musculus), Q61143. hit rate 1.1% among 310,000. ACh-evoked depolarization; stronger effect = lower value;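 active = B-score under library mean minus 3 SD, initial fluorescence not abnormally high, positive integrated signal ratio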;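 also: B-score derived from integrated fluorescence ratio over the kinetic read; more negative B-score means stronger inhibition of depolarization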
# TRPC4 potent: positive allosteric modulators of TRPC4, primary screen, cell-based, mouse TRPC4beta, HEK293 mu-opioid, Fluo-4 calcium. Short transient receptor potential channel 4 (Mus musculus), Q9QUQ5. DAMGO EC20, Fluo-4 Ca2+ flux; stronger effect = higher value. B-score at 10 µM. hit rate 0.42% among 310,000. AID 2227, 2009;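 active = B-score of calcium response area above 5 SD of library B-scores, with initial fluorescence ratio within 5 SD of library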;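 also: B-score of integrated fluorescence ratio over time as area under calcium response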
# TRPC4 sel inh 2: mouse TRPC4 off-target activity of TRPC6 inhibitors, second screen | shares compounds with TRPC6 inhibitor | HEK293 TRPC4/MOR, membrane potential dye fluorescence; channel activated by saturating DAMGO dose | inhibition, % at 10 µM | hit rate 42% among 920 | AID 2776;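 active = compounds whose fluorescence signal differed from control wells by over 3 SD, either direction, in both duplicate plates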
# TRPC4 spec: mouse TRPC4 modulation by TRPC6 hits, confirmation, selectivity assay for TRPC6 inhibitor project, cell-based, HEK293 TRPC4/mu-opioid, membrane potential dye. shares compounds with TRPC6 inhibitor. hit rate 61% among 920. activity change, negative = inhibition, % at 10 µM. membrane potential fluorescence. AID 2777, 2010;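 active = rise or fall in signal beyond 3 SD of buffer-only wells in both replicate plates, either sign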;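 also: integrated kinetic ratio of fluorescence range over baseline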
# HEK293 MPD ctr 2-1: nonspecific membrane potential effects, parental HEK293, confirmation, counter-screen for TRPC6 inhibitor project, cell-based, second counter screen; parental HEK293 membrane potential dye fluorescence; maximal acetylcholine challenge after compound addition; signal change vs control, % at 10 µM; AID 2779, 2010; shares compounds with TRPC6 inhibitor; hit rate 31% among 920;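 active = membrane potential signal moving either way by over 3 SD of the maximum-effect control, in both duplicate plates, meaning non-specific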
# HEK293 MPD ctr-1: membrane potential modulation in parental HEK293, confirmation, counter-screen for TRPC6 inhibitor project, cell-based. shares compounds with TRPC6 inhibitor. parental HEK293 membrane potential dye fluorescence. membrane potential signal change, % at 10 µM. hit rate 60% among 920. AID 2780, 2010;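 active = membrane potential signal shifting up or down by more than 3 SD of buffer-only wells, on both duplicate plates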
# HEK293 MPD ctr-2: parental HEK293 membrane potential modulation, confirmation, counter-screen for TRPC6 modulator project, cell-based; shares compounds with TRPC6 inhibitor; membrane potential dye fluorescence; membrane potential signal change, % at 10 µM; hit rate 51% among 2,400; AID 488924, 2010;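 active = membrane potential signal moves up or down beyond 5 SD from buffer-only wells, on both duplicate plates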
# HEK293 MPD ctr 2-2: second counter-screen for TRPC6 modulators: effect in parental HEK293 cells; inhibition, % at 10 µM; membrane potential dye fluorescence; after compound, maximal acetylcholine stimulation; hit rate 14% among 2,400; shares compounds with TRPC6 inhibitor; AID 488926;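 active = membrane potential signal drops by more than 5 SD from the mean control signal, in both duplicate plates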;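 also: plate controls were acetylcholine ECmax control wells for no effect and buffer only wells for full effect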
# TRPC4 ctr mod: TRPC4 modulation by TRPC6 hit compounds, confirmation, selectivity assay for TRPC6 modulator project, cell-based, HEK293 TRPC4/mu-opioid, membrane potential dye, mouse; shares compounds with TRPC6 inhibitor; membrane potential fluorescence; percent change from control (negative = decrease, positive = increase), % at 10 µM; hit rate 69% among 2,400;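 active = membrane potential signal moved up or down beyond 5 SD of buffer control wells, in both duplicate plates, actives on both sides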;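 also: plate controls were assay buffer wells for no effect and DAMGO maximal-effect wells for full effect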
# TRPC4/MOR inh 2: second selectivity test of TRPC6 modulators against mouse TRPC4; shares compounds with TRPC6 inhibitor; HEK293 TRPC4/mu-opioid, membrane potential dye fluorescence; stimulated with maximal-effect DAMGO; inhibition, % at 10 µM; hit rate 55% among 2,400;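 active = drop in membrane potential signal beyond 5 SD of the control wells in both duplicate plates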;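 also: TRPC4 counter screen for TRPC6 hits run under conditions tuned for TRPC6 not TRPC4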
# TRPC6 block conf: mouse TRPC6 channel inhibitors, confirmation, HEK293 cells, membrane potential dye, duplicate; ACh-evoked depolarization; hit rate 43% among 3,300; inhibition, % at 10 µM; shares compounds with TRPC6 inhibitor;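 active = fluorescence ratio falls more than 5 SD below the full-stimulation control mean, in both duplicate runs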;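 also: integrated fluorescence ratio of peak minus minimum over baseline after agonist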
# TRPC6 act confirm: mouse TRPC6 channel activators, confirmation, HEK293 cells, membrane potential dye, duplicate; shares compounds with TRPC6 inhibitor; HEK293-TRPC6 membrane potential dye fluorescence, FDSS; activation, % at 10 µM; hit rate 11% among 2,800; AID 488961, 2010;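 active = ratio signal rise beyond 5 SD above unstimulated control wells' mean, seen in both duplicate runs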;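 also: plate controls were buffer EC0 wells for no effect and acetylcholine ECmax response for full effect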
# * = called active by the depositor; i = inactive; x = not tested or not shown. Rows were chosen to be rich in hits. Some 2.9% of all compounds tested hit in one or more screens of this group.
SMILES,TRPC4 act,TRPC4 inh,Kir21 block,TRPC6 act,TRPC6 inhibitor,TRPC4 potent,HEK293 MPD ctr-2,HEK293 MPD ctr 2-2,TRPC4 ctr mod,TRPC4/MOR inh 2,TRPC6 block conf,TRPC6 act confirm,others
Cc1cc2cc(CCNS(=O)(=O)c3ccc(F)cc3)c(=O)[nH]c2cc1C,i,i,-0.02,i,i,i,x,x,x,x,x,x,
Brc1ccc(-c2c[n+]3c(n2-c2ccccc2)SCC3)cc1,i,i,-0.71,i,-7.2*,i,x,x,x,x,i,i,TRPC4 sel inh 2=i;TRPC4 spec=-15%*;HEK293 MPD ctr 2-1=-20%*;HEK293 MPD ctr-1=-228%*
Cc1ccc(S(=O)(=O)CCC(=O)N2CCc3ccccc32)cc1,i,i,-2.5,i,i,i,x,x,x,x,x,x,
Cn1c(SCC(=O)N2CCOCC2)nc2sc3c(c2c1=O)CCCC3,i,i,0.89,i,-8.8*,i,x,x,x,x,i,i,TRPC4 sel inh 2=i;TRPC4 spec=i;HEK293 MPD ctr 2-1=i;HEK293 MPD ctr-1=i
CCn1c2c(c(=N)c3c1CCC3)CCCC2,i,i,-1,i,-5.3*,i,-284%*,i,-48%*,31%*,i,i,
O=[N+]([O-])c1ccc(Nc2ccccc2)c2nonc12,i,i,0.68,i,i,i,x,x,x,x,x,x,
Cn1cccc1/C=C1\CC(C(C)(C)C)C/C(=C\c2cccn2C)C1=O (stereo unspecified),i,i,-7.3,30*,i,i,182%*,i,i,i,i,i,
O=C1CN(C(=O)/C=C/c2cccc(Cl)c2)c2ccccc2N1,i,i,-0.26,i,-6.7*,i,x,x,x,x,i,i,TRPC4 sel inh 2=i;TRPC4 spec=i;HEK293 MPD ctr 2-1=i;HEK293 MPD ctr-1=i
NC(N)=Nc1nc(-c2ccccc2)c2ccccc2n1,i,i,-3.4,i,-5.4*,i,-174%*,i,-30%*,33%*,i,i,
CN(C)S(=O)(=O)c1ccc(C(=O)Nc2nnc(-c3cccs3)o2)cc1,i,i,0,i,i,i,x,x,x,x,x,x,
CSc1c(CC(=O)Nc2ccccc2C(F)(F)F)n(Cc2ccccc2)c2ccccc12,i,i,0.67,i,i,i,x,x,x,x,x,x,
Cc1[nH]c2ccccc2c1/C=N/Nc1ccc([N+](=O)[O-])cc1,i,i,-4.4,11*,i,i,144%*,i,36%*,i,i,56%*,
Cc1cc(C)cc(-n2ncc3c2CCCC3NC(=O)c2ccccc2N2CCOCC2)c1 (stereo unspecified),i,i,0.19,i,i,i,x,x,x,x,x,x,
CN(C)CCN(Cc1ccco1)C(=O)c1oc2ccccc2c1NC(=O)COc1ccccc1,i,i,-4,i,-5.7*,i,90%*,i,i,85%*,55%*,i,
COc1cccc(CN2CCCC(C(=O)c3ccc4c(c3)OCO4)C2)c1O (stereo unspecified),i,i,-0.65,i,i,i,x,x,x,x,x,x,
Cc1cc(C)n(-c2nc(NCCC(C)C)c3c4c(sc3n2)COC(C)(C)C4)n1,i,i,1.6,i,i,i,x,x,x,x,x,x,
CCC1COC(c2cccn2Cc2ccccc2Cl)=N1 (stereo unspecified),i,i,0.1,i,i,i,x,x,x,x,x,x,
O=C1CC(=O)N(CCNc2ncc(C(F)(F)F)cc2Cl)C(=O)N1,i,i,0,i,i,i,x,x,x,x,x,x,
CC1(C)Cc2c(cnn2-c2ccc(F)cc2)C(NC(=O)CCc2ccncc2)C1 (stereo unspecified),i,i,0.16,i,i,i,x,x,x,x,x,x,
COc1ccccc1-n1c(SCC(=O)Nc2ccc(NC(C)=O)cc2)nc2c([nH]c3ccccc32)c1=O,i,i,-0.1,i,i,i,x,x,x,x,x,x,
CCN1CCN(c2ccc([N+](=O)[O-])c(Sc3nc4ccccc4[nH]3)c2)CC1,i,i,0.04,i,-5.4*,i,i,i,-12%*,61%*,46%*,i,
Cc1cc(OCC(=O)O/N=C(\N)Cc2cccs2)ccc1Br,i,i,0.02,i,-9.8*,i,x,x,x,x,i,i,TRPC4 sel inh 2=i;TRPC4 spec=i;HEK293 MPD ctr 2-1=i;HEK293 MPD ctr-1=i
